Assay results published in ChEMBL document CHEMBL1122708, “Preparation and antibacterial activities of new 1,2,3-diazaborine derivatives and analogues” (1984).
Converted amounts (≈) assume the structure as drawn.

How the values were obtained:
Salmonella typhimurium = assay: Minimum inhibitory concentration of compound against Salmonella Typhimurium delta 119; format: functional, Salmonella enterica subsp. enterica serovar Typhimurium; conditions: Salmonella enterica
Neisseria gonorrhoeae [1] = assay: Minimum inhibitory concentration of compound against Neisseria gonorrhoeae W2; format: functional
How it was run: (§1)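 Agar dilution on Kellogg agar, 10⁶ colony forming units, incubated 20 h at 36 °C in 5% CO₂; MIC is the lowest concentration giving no visible growth.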

Klebsiella aerogenes = assay: Minimum inhibitory concentration of compound against Enterobacter aerogenes delta 220; format: functional
Escherichia coli [2] = assay: Antibacterial activity againist Escherichia coli 120 infected NMRI mice after peroral administration; format: functional; conditions: po
How it was run: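 ED50 in NMRI mice infected intraperitoneally with E. coli 120; compound given orally immediately and 5 h after infection.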

Neisseria gonorrhoeae [3] = assay: Minimum inhibitory concentration of compound against Neisseria gonorrhoeae AS 7720; format: functional; how it was run: as §1
Klebsiella pneumoniae = assay: Minimum inhibitory concentration of compound against Klebsiella pneumoniae delta 217; format: functional
Escherichia coli [4] = assay: Minimum inhibitory concentration of compound against Escherichia coli delta 120; format: functional
Proteus mirabilis = assay: Minimum inhibitory concentration against Proteus mirabilis delta 89; format: functional

MIC (Salmonella typhimurium) [µg/mL] | MIC (Neisseria gonorrhoeae [1]) [µg/mL] | MIC (Klebsiella aerogenes) [µg/mL] | MIC (Neisseria gonorrhoeae [3]) [µg/mL] | MIC (Klebsiella pneumoniae) [µg/mL] | MIC (Escherichia coli [4]) [µg/mL] | MIC (Proteus mirabilis) [µg/mL] | SMILES | ED50 (Escherichia coli [2]) [mg/kg]
6.25 (≈ 20.8 µM) | 8 (≈ 26.7 µM) | > 50 | 2 (≈ 6.66 µM) | 3.12 (≈ 10.4 µM) | 25 (≈ 83.3 µM) | 12.5 (≈ 41.6 µM) | Cc1ccc(S(=O)(=O)N2N=Cc3ccccc3B2O)cc1 | ~25
> 50 |  |  |  |  | > 50 |  | Cc1ccc(S(=O)(=O)N2N=Cc3c(Cl)cc(N(C)C)cc3B2O)cc1 | > 300
> 50 |  |  |  |  | > 50 |  | CS(=O)(=O)N1N=Cc2ccccc2B1O | 
> 50 |  | > 50 |  | 50 (≈ 144 µM) | > 50 | 10 (≈ 28.9 µM) | Cc1cc(C)c(S(=O)(=O)N2N=Cc3c(F)cccc3B2O)c(C)c1 | > 100
50 (≈ 109 µM) | 2 (≈ 4.36 µM) | > 50 | 0.5 (≈ 1.09 µM) | 50 (≈ 109 µM) | > 50 | 6.25 (≈ 13.6 µM) | O=S(=O)(c1cc(Cl)c(Cl)cc1Cl)N1N=Cc2oc(Br)cc2B1O | > 300
> 50 |  |  |  |  | > 50 |  | Cc1ccc(S(=O)(=O)N2N=Cc3ccc(O)cc3B2O)cc1 | ~300
> 50 | 8 (≈ 17.1 µM) | > 50 | 1 (≈ 2.14 µM) | 50 (≈ 107 µM) | > 50 | 6.25 (≈ 13.3 µM) | O=S(=O)(c1cc(Cl)c(Cl)cc1Cl)N1N=Cc2cc(Br)ccc2B1O | > 300
> 50 |  |  |  |  | > 50 |  | Cc1ccc(S(=O)(=O)N2N=Cc3ccc(F)cc3B2O)cc1 | ~250
3.12 (≈ 10.3 µM) | 8 (≈ 26.3 µM) | 25 (≈ 82.2 µM) | 1 (≈ 3.29 µM) | 1.56 (≈ 5.13 µM) | 12.5 (≈ 41.1 µM) | 3.12 (≈ 10.3 µM) | Cc1ccc(S(=O)(=O)N2N=Cc3oc(C)cc3B2O)cc1 | ~10
3.12 (≈ 8.46 µM) | 8 (≈ 21.7 µM) | 25 (≈ 67.7 µM) | 2 (≈ 5.42 µM) | 3.12 (≈ 8.46 µM) | 12.5 (≈ 33.9 µM) | 3.12 (≈ 8.46 µM) | Cc1ccc(S(=O)(=O)N2N=Cc3oc(Br)cc3B2O)cc1 | ~30
6.25 (≈ 16.5 µM) | 2 (≈ 5.28 µM) | > 50 | 1 (≈ 2.64 µM) | 6.25 (≈ 16.5 µM) | 25 (≈ 66 µM) | 1.56 (≈ 4.12 µM) | Cc1ccc(S(=O)(=O)N2N=Cc3cc(Br)ccc3B2O)cc1 | ~40
3.12 (≈ 9.66 µM) | 2 (≈ 6.19 µM) | 12.5 (≈ 38.7 µM) | 2 (≈ 6.19 µM) | 3.12 (≈ 9.66 µM) | 12.5 (≈ 38.7 µM) | 6.25 (≈ 19.3 µM) | CCS(=O)(=O)N1N=Cc2sc(Br)cc2B1O | 
3.12 (≈ 9.93 µM) | 8 (≈ 25.5 µM) | 50 (≈ 159 µM) | 1 (≈ 3.18 µM) | 1.56 (≈ 4.97 µM) | 12.5 (≈ 39.8 µM) | 3.12 (≈ 9.93 µM) | Cc1ccc(S(=O)(=O)N2N=Cc3cc(C)ccc3B2O)cc1 | ~15
1.56 (≈ 4.58 µM) | 0.5 (≈ 1.47 µM) | 12.5 (≈ 36.7 µM) | 0.5 (≈ 1.47 µM) | 1.56 (≈ 4.58 µM) | 12.5 (≈ 36.7 µM) | 1.56 (≈ 4.58 µM) | Cc1cc2c(s1)C=NN(S(=O)(=O)c1ccccc1Cl)B2O | 49
50 (≈ 143 µM) |  |  |  |  | > 50 |  | O=[N+]([O-])c1ccc(S(=O)(=O)N2N=Cc3c(F)cccc3B2O)cc1 | ~100
12.5 (≈ 46.8 µM) | 8 (≈ 29.9 µM) | > 50 | 8 (≈ 29.9 µM) | 6.25 (≈ 23.4 µM) | > 50 | 6.25 (≈ 23.4 µM) | Cc1ccc2c(c1)C=NN(S(=O)(=O)N(C)C)B2O | 
0.78 (≈ 2.87 µM) | 1 (≈ 3.67 µM) | 3.12 (≈ 11.5 µM) | 1 (≈ 3.67 µM) | 0.39 (≈ 1.43 µM) | 1.56 (≈ 5.73 µM) | 0.78 (≈ 2.87 µM) | CCCS(=O)(=O)N1N=Cc2sc(C)cc2B1O | 4.5
> 50 |  |  |  |  | > 50 |  | CC1=NN(S(=O)(=O)c2ccc(C)cc2)B(O)c2ccccc21 | ~100
3.12 (≈ 7.69 µM) | 1 (≈ 2.47 µM) | 25 (≈ 61.7 µM) | 0.5 (≈ 1.23 µM) | 1.56 (≈ 3.85 µM) | 25 (≈ 61.7 µM) | 0.78 (≈ 1.92 µM) | O=S(=O)(c1ccccc1Cl)N1N=Cc2sc(Br)cc2B1O | 39
> 50 |  |  |  |  | > 50 |  | Cc1ccc(S(=O)(=O)N2N=Cc3c(ccn3C)B2O)cc1 | > 300
3.12 (≈ 12.1 µM) | 8 (≈ 31 µM) | 25 (≈ 96.8 µM) | 8 (≈ 31 µM) | 1.56 (≈ 6.04 µM) | 6.25 (≈ 24.2 µM) | 25 (≈ 96.8 µM) | CCCS(=O)(=O)N1N=Cc2sccc2B1O | 28
10 (≈ 31.3 µM) | 8 (≈ 25.1 µM) | 50 (≈ 157 µM) | 8 (≈ 25.1 µM) | 10 (≈ 31.3 µM) | 25 (≈ 78.3 µM) | 6.25 (≈ 19.6 µM) | Nc1ccc(S(=O)(=O)N2N=Cc3c(F)cccc3B2O)cc1 | 65
3.12 (≈ 7.61 µM) | 8 (≈ 19.5 µM) | > 50 | 1 (≈ 2.44 µM) | 0.78 (≈ 1.9 µM) | 6.25 (≈ 15.2 µM) | 3.12 (≈ 7.61 µM) | O=[N+]([O-])c1ccc(S(=O)(=O)N2N=Cc3cc(Br)ccc3B2O)cc1 | ~25
> 50 |  |  |  |  | > 50 |  | Cc1ccc(S(=O)(=O)N2N=Cc3cc(Cl)c(Cl)cc3B2O)cc1 | > 100

MIC (Salmonella typhimurium) [µg/mL] | MIC (Neisseria gonorrhoeae [1]) [µg/mL] | MIC (Klebsiella aerogenes) [µg/mL] | MIC (Neisseria gonorrhoeae [3]) [µg/mL] | MIC (Klebsiella pneumoniae) [µg/mL] | MIC (Escherichia coli [4]) [µg/mL] | MIC (Proteus mirabilis) [µg/mL] | SMILES | ED50 (Escherichia coli [2]) [mg/kg]
> 50 |  |  |  |  | > 50 |  | Cc1ccc(S(=O)(=O)N2N=C(c3ccccc3)c3ccccc3B2O)cc1 | > 300
> 50 |  |  |  |  | > 50 |  | Cc1ccc(S(=O)(=O)N2N=Cc3ccc(C(=O)O)cc3B2O)cc1 | 
> 50 |  |  |  |  | > 50 |  | Cc1ccc(S(=O)(=O)N2N=Cc3c(Cl)cc(Cl)cc3B2O)cc1 | > 100
> 50 |  | > 50 |  | > 50 | > 50 | > 50 | Cc1ccc(S(=O)(=O)N2N=Cc3c(C)ccc(C)c3B2O)cc1 | > 600
2.5 (≈ 7.05 µM) | 1 (≈ 2.82 µM) | 25 (≈ 70.5 µM) | 0.5 (≈ 1.41 µM) | 1.25 (≈ 3.52 µM) | 10 (≈ 28.2 µM) | 1.56 (≈ 4.4 µM) | CCc1cc2c(s1)B(O)N(S(=O)(=O)c1ccccc1Cl)N=C2 | 24
> 50 |  | > 50 |  | > 50 | > 50 | 25 (≈ 61.4 µM) | O=S(=O)(c1cc(Cl)c(Cl)cc1Cl)N1N=Cc2c(F)cccc2B1O | > 300
1.56 (≈ 4.67 µM) | 0.5 (≈ 1.5 µM) | 25 (≈ 74.8 µM) | 0.25 (≈ 0.748 µM) | 1.25 (≈ 3.74 µM) | 6.25 (≈ 18.7 µM) | 1.25 (≈ 3.74 µM) | CCc1cc2c(s1)B(O)N(S(=O)(=O)c1ccc(C)cc1)N=C2 | 9
> 50 |  | > 50 |  | 50 (≈ 132 µM) | > 50 | 50 (≈ 132 µM) | Cc1ccc(S(=O)(=O)N2N=Cc3c(ccn3Cc3ccccc3)B2O)cc1 | > 600
50 (≈ 159 µM) | 8 (≈ 25.5 µM) | > 50 | 2 (≈ 6.37 µM) | 10 (≈ 31.8 µM) | > 50 | 5 (≈ 15.9 µM) | Cc1ccc(S(=O)(=O)N2N=Cc3c(C)cccc3B2O)cc1 | > 100
6.25 (≈ 16 µM) | 1 (≈ 2.55 µM) | 25 (≈ 63.8 µM) | 0.5 (≈ 1.28 µM) | 1.25 (≈ 3.19 µM) | 25 (≈ 63.8 µM) | 1.25 (≈ 3.19 µM) | CC(=O)Nc1ccc(S(=O)(=O)N2N=Cc3cc(C)ccc3B2O)c(Cl)c1 | 16
25 (≈ 78.6 µM) | 8 (≈ 25.1 µM) | > 50 | 2 (≈ 6.29 µM) | 25 (≈ 78.6 µM) | > 50 | 3.12 (≈ 9.81 µM) | Cc1ccc(S(=O)(=O)N2N=Cc3c(F)cccc3B2O)cc1 | 5
> 50 |  |  |  |  | > 50 |  | Cc1ccc(S(=O)(=O)N2N=Cc3c(Br)cccc3B2O)cc1 | > 100
50 (≈ 198 µM) | > 8 | > 50 | > 8 | 12.5 (≈ 49.4 µM) | > 50 | 50 (≈ 198 µM) | CN(C)S(=O)(=O)N1N=Cc2ccccc2B1O | 57
> 50 |  | > 50 |  | 50 (≈ 159 µM) | > 50 | 50 (≈ 159 µM) | Cc1ccc(S(=O)(=O)N2N=Cc3cc(N)ccc3B2O)cc1 | > 300
> 50 |  |  |  |  | > 50 |  | Cc1ccc(S(=O)(=O)N2N=Cc3ccc(N(C)C)cc3B2O)cc1 | 100
> 50 |  |  |  |  | > 50 |  | Cc1ccc(S(=O)(=O)N2N=Cc3c(Cl)cccc3B2O)cc1 | ~100
> 50 |  | > 50 |  | > 50 | > 50 | 50 (≈ 130 µM) | Cc1ccc(S(=O)(=O)N2N=Cc3scc(Br)c3B2O)cc1 | > 300
3.12 (≈ 9.9 µM) | 8 (≈ 25.4 µM) | 25 (≈ 79.3 µM) | 2 (≈ 6.35 µM) | 1.56 (≈ 4.95 µM) | 6.25 (≈ 19.8 µM) | 0.39 (≈ 1.24 µM) | Cc1ccc2c(c1)C=NN(S(=O)(=O)c1ccc(N)cc1)B2O | 5
2.5 (≈ 9.39 µM) | 2 (≈ 7.52 µM) | 10 (≈ 37.6 µM) | 2 (≈ 7.52 µM) | 1.25 (≈ 4.7 µM) | 6.25 (≈ 23.5 µM) | 1.56 (≈ 5.86 µM) | CCCS(=O)(=O)N1N=Cc2cc(C)ccc2B1O | 73
> 50 |  |  |  |  | > 50 |  | Cc1ccc(S(=O)(=O)N2N=Cc3cc(N(C)C)ccc3B2O)cc1 | > 300
> 50 |  |  |  |  | > 50 |  | CC(=O)Nc1ccc2c(c1)B(O)N(S(=O)(=O)c1ccc(C)cc1)N=C2 | > 300
1.56 (≈ 5.45 µM) | 1 (≈ 3.49 µM) | 6.25 (≈ 21.8 µM) | 1 (≈ 3.49 µM) | 0.78 (≈ 2.73 µM) | 6.25 (≈ 21.8 µM) | 1.56 (≈ 5.45 µM) | Cc1cc2c(s1)B(O)N(S(=O)(=O)CC(C)C)N=C2 | 5
> 50 | 8 (≈ 20.6 µM) | > 50 | 2 (≈ 5.15 µM) | > 50 | > 50 | 50 (≈ 129 µM) | Cc1ccc(S(=O)(=O)N2N=Cc3cc4c(cc3B2O)-c2ccccc2C4)cc1 | > 600
